Source: PubChem (Broad Institute)
esBAF inh: SWI/SNF esBAF complex inhibition; mouse ES cells, Bmi1-luciferase knock-in reporter, 24 h; 100% = twice the neutral-well signal; reporter increase, % at 12.5 µM; 2% of 350,000 active; in the data active = activation above about 40%; inconclusive = no clear call, values can overlap the other calls;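 also: 0% = median of the plate's neutral control wells and 100% = double that signal; a rise in the Bmi1 reporter signal indicates esBAF inhibition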
Casp6 inh: inhibitors of human caspase-6. purified caspase-6, Z-VEID-R110 cleavage fluorescence. inhibition, % at 12.5 µM. 0.53% of 350,000 active. AID 686996;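 active = mean inhibition across replicates at least about 35%, with every replicate also reaching that limit, limit read from the data; inconclusive = only one of the two criteria met; inactive = neither criterion met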;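 also: 0% = median of neutral control wells and 100% = no fluorescence left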
XiGFP reactiv: X-chromosome reactivation activator; XiGFP mouse fibroblasts, % GFP-positive cells imaging, 3 d; cells co-treated with 5-aza-dC sensitizer; scaled so ellipticine positive control = 100%; activation, % at 7.58 µM; 0.055% of 360,000 active;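 active = mean normalized replicate activation at least 10% and every replicate at or above 10%; inconclusive = only one of the two criteria met; inactive = mean below 10% and not all replicates reach 10%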;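 also: 0% = median of on-plate neutral control wells and 100% = ellipticine 6 µM median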
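Material: XiGFP fibroblasts, SV40-immortalized. Buffer or medium: DMEM plus 5-aza-dC sensitizer. Compound: single concentration per compound, delivered by pin transfer. Times: 3 days compound exposure. Controls: ellipticine 6 µM.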
NSD2 HMT inh: inhibitors of human histone methyltransferase NSD2. O96028. 0.54% of 310,000 active. NSD2 peptide methylation, AlphaScreen, 120 min. inhibition, % at 12.5 µM; in the data active = inhibition above about 50%
Wnt act: Wnt/beta-catenin pathway activation. 1.2% of 300,000 active. AID 743398. Wnt/beta-catenin reporter cell assay, activator, plate reader. activation, % at 9.35 µM; in the data active = activation above about 30%, passing the limit was not always enough; inconclusive = no clear call, values can overlap the other calls;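 also: 0% = neutral control wells and 100% = positive control wells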
MITF act: activators of MITF-driven TRPM1 promoter activity in SK-MEL-5 cells; SK-MEL-5 TRPM1-promoter luciferase, 24 h; % of positive control, neutral wells = 0; activation, % at 12.5 µM; 0.75% of 300,000 active;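 active = mean activation of at least 80% with every replicate also reaching 80%; inconclusive = mean reaches 80% but some replicate falls short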;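 also: 0% = neutral control wells and 100% = parthenolide positive control wells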
The depositor's hits bear a star; ? = inconclusive; . = no result given. Sampled rows, rich in hits. Any-hit rate of the full collection: about 3%.

SMILES | esBAF inh | Casp6 inh | XiGFP reactiv | NSD2 HMT inh | Wnt act | MITF act
OC[C@H]1O[C@@H](c2nc(-c3ccc(C4OCCO4)cc3)no2)[C@H](O)[C@@H]1O | 8 | 4 | 0 | -2 | -2 | .
COc1ccccc1NC(=O)c1ccc(NC(=O)c2cc3c(s2)CCC3)cc1 | . | . | 0 | -4 | . | 5
O=C(CCC1CCCCC1=O)c1ccccc1 (stereo not drawn) | 17 | 1 | . | . | . | 32
COc1cccc(NC(=O)CSc2nnc(-c3ccco3)c(-c3ccco3)n2)c1 | -6 | 43* | 0 | 21 | -1 | -7
O=C(COC(=O)c1ccc([N+](=O)[O-])s1)c1ccc[nH]1 | 0 | 99* | 0 | -1 | 0 | -9
O=C(O)c1ccccc1SCc1cn2cc(Cl)ccc2n1 | . | 0 | 0 | -1 | 43* | -6
CCN(CC(=O)Nc1c(F)cccc1F)C(=O)c1ccc2ccccc2n1 | . | 3 | 0 | -1 | -1 | 6
O=C(c1ccncc1)N1CC2(C1)[C@H](c1ccccc1)[C@@H](CO)N2CC1CCOCC1 | . | 2 | 0 | . | . | .
O=C(O)C1Nc2c(Cl)cc(Cl)cc2C2C=CCC12 (stereo not drawn) | -12 | . | . | . | . | -4
CCC(=O)N1C[C@H](C)[C@@H](OC)CN(C)C(=O)c2ccc(NC(=O)C3CCOCC3)cc2OC[C@H]1C | -8 | . | 0 | . | . | .
COc1ccc2cc(CCNC(=O)c3cc4ccccc4o3)c(=O)[nH]c2c1 | . | 3 | 0 | -1 | 1 | -20
O=C(NC(=S)Nc1ccc2[nH]ncc2c1)c1ccccc1 | 66* | . | . | -4 | . | 41
COc1ccc(-c2ccc(SCc3ccccn3)nn2)cc1OC | 2 | 4 | 0 | 1 | -1 | 9
COc1cccc(C2(O)CC(C(F)(F)F)=NN2C(=O)c2ccccn2)c1 (stereo not drawn) | . | -1 | 0 | -26 | 45* | 36
O=C(c1cc(COc2ccc(F)cc2Cl)on1)N1CCCCCC1 | 95* | -2 | 0 | 36 | 27 | 144*
CSc1ccccc1OCc1cc(C(=O)N2CCCC2c2nonc2C)no1 (stereo not drawn) | 11 | 3 | 0 | 1 | 29 | 55
CCCCNC(=O)C1(C)CCCCN1C(=O)c1ccno1 (stereo not drawn) | 0 | 7 | 0 | 0 | 0 | .
COc1ccc(CCNC(=O)C2CCN(S(=O)(=O)c3ccc(C)cc3)CC2)cc1OC | -10 | 0 | 0 | -2 | 62* | -6
O=C(C[C@H]1CC[C@H]2[C@@H](COC[C@H](O)CN2C(=O)c2cnccn2)O1)NCc1ccccc1 | 1 | -1 | 0 | . | . | .
COc1cccc(NC(=O)CNC(=O)N2CC(=O)Nc3ccccc32)c1 | 44* | -3 | 0 | -3 | 6 | 31
O=C(NC1CC1)c1ccc(-c2cnc3cccnn23)cc1 | 25 | 0 | 0 | 19 | 35* | .
O=C(OCC(=O)c1ccc[nH]1)c1ccc(Br)cc1 | -9 | 0 | 0 | -2 | 2 | .
Clc1ccc(-n2ncc3c(NCc4ccccn4)ncnc32)cc1 | 68* | . | . | -1 | 27 | 38
S=C(Nc1ccccc1)c1ccccn1 | 80* | . | . | 1 | . | 15
O=C(Nc1ccccc1F)c1coc(=O)c(Br)c1 | . | 74* | 0 | 2 | 4 | 26
SMILES | esBAF inh | Casp6 inh | XiGFP reactiv | NSD2 HMT inh | Wnt act | MITF act
CC(=O)N(C)C[C@@H]1Oc2ccc(N(C)C)cc2C(=O)N(C)C[C@H]1C | . | . | 0 | . | . | .
N#Cc1ccc(-c2ccc3c(c2)[C@@H]2[C@@H](CCN2C(=O)c2ccncc2)[C@H](CO)N3)cc1 | -2 | 0 | 0 | . | . | .
O=C(C[C@@H]1C[C@H]2c3cc(NC(=O)Nc4ccccc4F)ccc3O[C@H]2[C@@H](CO)O1)NCc1ccc(Oc2ccccc2)cc1 | . | . | 0 | . | . | .
O=C(COC(=O)c1ccc([N+](=O)[O-])o1)NC1CCCCC1 | -6 | 36* | 1 | 5 | 0 | -12
COc1ccc(NC(=O)N(C)C[C@H]2OCCCC[C@@H](C)Oc3ccc(NC(=O)CCC(F)(F)F)cc3C(=O)N([C@H](C)CO)C[C@H]2C)cc1 | -3 | 1 | 0 | . | . | .
COc1cccc(Nc2nc(-c3cccc(N4C(=O)c5ccccc5C4=O)c3)cs2)c1 | ? | . | . | -5 | 17 | 21
O=C(C1CC1)N1CC(=O)N2[C@H](CO)[C@H](c3ccc(Br)cc3)[C@H]2C1 | . | 3 | 0 | . | . | .
COC(=O)C(Cc1c[nH]c2ccccc12)NC(=O)c1ccc2nc[nH]c2c1 (stereo not drawn) | 77* | 3 | 0 | 2 | 36* | 39
COC(=O)N/N=C/c1ccc(OC(=O)/C=C/c2ccco2)cc1 | . | 5 | 0 | 4 | 53* | .
CNc1nc(-c2ccc3c(c2)CCN3C(=O)c2ccccc2C)cs1 | . | 9 | 0 | -2 | 6 | 149*
CC1CCCCN1C(=S)NCCc1ccccc1 (stereo not drawn) | 34 | . | . | -8 | 37* | .
CN(C)C(=O)C[C@@H]1C=C[C@@H](NC(=O)NC2CCCC2)[C@@H](CO)O1 | -1 | 1 | 0 | . | . | .
O=C(Nc1cccnc1Cl)c1ccc(Cl)cc1 | ? | 1 | 0 | -3 | 10 | 49
C[C@@H]1CCCCO[C@@H](CN(C)S(=O)(=O)c2cccs2)[C@H](C)CN([C@@H](C)CO)C(=O)c2cc(NC(=O)Nc3ccc(C(F)(F)F)cc3)ccc2O1 | 11 | 2 | 0 | . | . | .
CC(=O)c1cccc(NC(=O)c2noc3c2CCc2ccccc2-3)c1 | 17 | -1 | 1 | -6 | 33* | ?
CC1CCCCC1NC(=O)COC(=O)c1ccc([N+](=O)[O-])o1 (stereo not drawn) | . | 48* | 0 | . | -1 | -8
CCCNC1=C(N(C(C)=O)c2cccc(F)c2)C(=O)c2ccccc2C1=O | -62 | 80* | 1 | 78* | 2 | -98
CNC[C@@H]1OCCCC[C@H](C)Oc2ccc(NC(=O)CCC(F)(F)F)cc2C(=O)N([C@H](C)CO)C[C@@H]1C | -2 | . | -1 | . | . | .
N#Cc1c(-c2ccc([N+](=O)[O-])cc2)nc2n(c1=O)CCS2 | -3 | -5 | 0 | . | 0 | 9
C[C@H](CO)N1C[C@H](C)[C@H](CN(C)S(=O)(=O)c2cn(C)cn2)OCCCC[C@H](C)Oc2ccc(NC(=O)Nc3ccc4c(c3)OCO4)cc2C1=O | 5 | 3 | 0 | . | . | .
CC(C)(C)Nc1nc(-c2ccc3c(c2)CCN3C(=O)C2CC2)cs1 | 95* | -3 | 0 | -3 | ? | .
